Measured values reported in ChEMBL document CHEMBL3621130, “Identification and characterization of β-sitosterol target proteins” (Bioorg Med Chem Lett, 2015).
The source made the active and inactive calls. The rule behind the calls is not given here.

Assays:
Format in all cases: cell-based
[1] = target: T1, 3-oxo-5-alpha-steroid 4-dehydrogenase 1 (Homo sapiens) (UniProt P18405); assay: Binding affinity to S5A1 in human DU145 cells at 200 to 600 nM by affinity chromatography analysis; settings: DU-145
T1 sequence (whole entry): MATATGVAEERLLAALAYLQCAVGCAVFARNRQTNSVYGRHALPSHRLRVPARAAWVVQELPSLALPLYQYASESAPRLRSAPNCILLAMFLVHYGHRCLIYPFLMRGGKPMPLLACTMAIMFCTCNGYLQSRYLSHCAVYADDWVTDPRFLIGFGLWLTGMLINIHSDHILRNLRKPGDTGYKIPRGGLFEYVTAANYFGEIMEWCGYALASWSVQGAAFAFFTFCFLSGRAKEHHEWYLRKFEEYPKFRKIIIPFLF

[2] = target: T2, Peroxisomal multifunctional enzyme type 2 (Mus musculus) (UniProt P51660); assay: Binding affinity to 17beta-HSD4 in mouse LPS-treated RAW264.7 cells at 200 nM after 2 hrs by MALDI mass spectrometry analysis
T2 sequence (whole entry): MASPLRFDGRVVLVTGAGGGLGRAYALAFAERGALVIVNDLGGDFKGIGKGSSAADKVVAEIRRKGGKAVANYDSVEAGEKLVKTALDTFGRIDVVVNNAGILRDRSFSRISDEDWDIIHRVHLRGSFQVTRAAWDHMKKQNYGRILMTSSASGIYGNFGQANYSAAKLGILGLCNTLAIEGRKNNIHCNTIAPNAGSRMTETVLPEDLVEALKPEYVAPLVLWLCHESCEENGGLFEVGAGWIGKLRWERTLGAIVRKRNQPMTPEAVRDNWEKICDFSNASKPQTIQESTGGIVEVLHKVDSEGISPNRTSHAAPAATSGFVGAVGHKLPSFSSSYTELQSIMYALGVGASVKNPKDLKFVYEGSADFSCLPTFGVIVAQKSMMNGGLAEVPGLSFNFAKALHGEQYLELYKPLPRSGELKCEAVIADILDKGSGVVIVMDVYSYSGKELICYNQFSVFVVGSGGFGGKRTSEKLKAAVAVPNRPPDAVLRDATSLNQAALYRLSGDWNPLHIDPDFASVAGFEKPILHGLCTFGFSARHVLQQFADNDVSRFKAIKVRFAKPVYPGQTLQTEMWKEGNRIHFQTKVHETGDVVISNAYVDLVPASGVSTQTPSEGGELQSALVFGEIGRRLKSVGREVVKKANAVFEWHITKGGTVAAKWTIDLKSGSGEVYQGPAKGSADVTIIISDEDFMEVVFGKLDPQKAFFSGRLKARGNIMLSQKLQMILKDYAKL

[3] = target: T3, Peroxisomal multifunctional enzyme type 2 (Homo sapiens) (UniProt P51659); assay: Binding affinity to 17beta-HSD4 in human DU145 cells at 200 nM by affinity chromatography analysis; settings: DU-145
T3 sequence (whole entry): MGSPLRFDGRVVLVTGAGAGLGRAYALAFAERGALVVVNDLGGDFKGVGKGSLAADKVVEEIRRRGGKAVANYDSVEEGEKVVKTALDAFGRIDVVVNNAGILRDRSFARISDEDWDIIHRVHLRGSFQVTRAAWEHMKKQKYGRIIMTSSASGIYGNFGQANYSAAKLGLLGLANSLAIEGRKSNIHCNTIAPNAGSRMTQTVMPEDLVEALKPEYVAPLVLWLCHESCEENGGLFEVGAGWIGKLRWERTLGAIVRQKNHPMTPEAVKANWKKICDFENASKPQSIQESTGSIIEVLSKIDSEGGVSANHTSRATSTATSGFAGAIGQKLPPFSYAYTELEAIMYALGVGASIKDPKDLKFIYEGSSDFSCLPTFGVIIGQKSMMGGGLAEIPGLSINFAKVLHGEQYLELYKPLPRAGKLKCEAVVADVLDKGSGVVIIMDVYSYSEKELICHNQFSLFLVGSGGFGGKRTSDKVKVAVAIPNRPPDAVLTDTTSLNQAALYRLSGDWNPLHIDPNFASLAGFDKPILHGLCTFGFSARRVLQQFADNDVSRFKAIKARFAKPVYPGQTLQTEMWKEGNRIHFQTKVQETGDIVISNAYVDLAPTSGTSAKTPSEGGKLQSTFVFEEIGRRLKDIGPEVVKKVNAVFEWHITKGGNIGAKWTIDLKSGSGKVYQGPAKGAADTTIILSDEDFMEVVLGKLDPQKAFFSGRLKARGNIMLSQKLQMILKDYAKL

[4] = target: T2, Peroxisomal multifunctional enzyme type 2 (Mus musculus); assay: Binding affinity to 17beta-HSD4 in mouse RAW264.7 cells at 200 nM by Western blot analysis
How it was run: (§1)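 Streptavidin affinity pull-down was run side by side in lysates from LPS-treated and untreated mouse Raw264.7 macrophages. Biotin, biotinylated β-sitosterol or biotinylated cholesterol was used at 200 nM for 17β-HSD4 and 600 nM for E-Syt1. Probe incubation with lysate was 2 h, followed by overnight streptavidin agarose capture.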

[5] = target: T4, Extended synaptotagmin-1 (Mus musculus) (UniProt Q3U7R1); assay: Binding affinity to E-Syt1 in mouse RAW264.7 cells at 600 nM after 2 hrs by MALDI mass spectrometry analysis; how it was run: as §1
T4 sequence (whole entry): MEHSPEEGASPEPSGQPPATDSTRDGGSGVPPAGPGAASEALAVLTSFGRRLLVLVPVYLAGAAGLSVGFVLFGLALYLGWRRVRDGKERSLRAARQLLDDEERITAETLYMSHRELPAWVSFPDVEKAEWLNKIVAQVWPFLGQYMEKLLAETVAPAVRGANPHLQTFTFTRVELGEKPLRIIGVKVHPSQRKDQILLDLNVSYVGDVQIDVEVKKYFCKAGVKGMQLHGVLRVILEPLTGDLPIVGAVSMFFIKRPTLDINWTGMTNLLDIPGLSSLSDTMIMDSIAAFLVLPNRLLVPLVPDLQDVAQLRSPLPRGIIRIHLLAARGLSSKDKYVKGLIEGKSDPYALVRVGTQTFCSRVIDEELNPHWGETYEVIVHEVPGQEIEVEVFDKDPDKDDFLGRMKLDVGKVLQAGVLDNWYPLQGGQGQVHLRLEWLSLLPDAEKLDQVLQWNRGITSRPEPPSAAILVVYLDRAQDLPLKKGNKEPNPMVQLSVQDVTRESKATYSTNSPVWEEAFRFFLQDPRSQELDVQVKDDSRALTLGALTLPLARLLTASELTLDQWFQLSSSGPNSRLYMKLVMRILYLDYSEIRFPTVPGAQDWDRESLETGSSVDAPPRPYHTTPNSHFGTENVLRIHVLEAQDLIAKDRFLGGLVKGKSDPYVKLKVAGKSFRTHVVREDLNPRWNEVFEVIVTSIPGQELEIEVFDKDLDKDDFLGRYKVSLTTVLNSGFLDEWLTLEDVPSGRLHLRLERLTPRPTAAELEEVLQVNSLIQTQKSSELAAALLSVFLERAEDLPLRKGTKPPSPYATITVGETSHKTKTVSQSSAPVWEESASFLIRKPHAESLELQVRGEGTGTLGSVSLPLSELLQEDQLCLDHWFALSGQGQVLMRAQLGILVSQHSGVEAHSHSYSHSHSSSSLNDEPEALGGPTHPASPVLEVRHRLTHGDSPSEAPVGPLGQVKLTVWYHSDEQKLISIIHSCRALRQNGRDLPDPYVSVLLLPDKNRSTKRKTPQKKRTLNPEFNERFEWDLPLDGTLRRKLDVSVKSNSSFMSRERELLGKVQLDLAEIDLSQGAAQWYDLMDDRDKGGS

[6] = target: T4, Extended synaptotagmin-1 (Mus musculus); assay: Binding affinity to E-Syt1 in mouse RAW264.7 cells at 600 nM by Western blot analysis; how it was run: as §1
[7] = target: T5, Extended synaptotagmin-1 (Homo sapiens) (UniProt Q9BSJ8); assay: Binding affinity to E-Syt1 in human PC3 cells at 600 nM by affinity chromatography analysis; settings: PC-3
T5 sequence (whole entry): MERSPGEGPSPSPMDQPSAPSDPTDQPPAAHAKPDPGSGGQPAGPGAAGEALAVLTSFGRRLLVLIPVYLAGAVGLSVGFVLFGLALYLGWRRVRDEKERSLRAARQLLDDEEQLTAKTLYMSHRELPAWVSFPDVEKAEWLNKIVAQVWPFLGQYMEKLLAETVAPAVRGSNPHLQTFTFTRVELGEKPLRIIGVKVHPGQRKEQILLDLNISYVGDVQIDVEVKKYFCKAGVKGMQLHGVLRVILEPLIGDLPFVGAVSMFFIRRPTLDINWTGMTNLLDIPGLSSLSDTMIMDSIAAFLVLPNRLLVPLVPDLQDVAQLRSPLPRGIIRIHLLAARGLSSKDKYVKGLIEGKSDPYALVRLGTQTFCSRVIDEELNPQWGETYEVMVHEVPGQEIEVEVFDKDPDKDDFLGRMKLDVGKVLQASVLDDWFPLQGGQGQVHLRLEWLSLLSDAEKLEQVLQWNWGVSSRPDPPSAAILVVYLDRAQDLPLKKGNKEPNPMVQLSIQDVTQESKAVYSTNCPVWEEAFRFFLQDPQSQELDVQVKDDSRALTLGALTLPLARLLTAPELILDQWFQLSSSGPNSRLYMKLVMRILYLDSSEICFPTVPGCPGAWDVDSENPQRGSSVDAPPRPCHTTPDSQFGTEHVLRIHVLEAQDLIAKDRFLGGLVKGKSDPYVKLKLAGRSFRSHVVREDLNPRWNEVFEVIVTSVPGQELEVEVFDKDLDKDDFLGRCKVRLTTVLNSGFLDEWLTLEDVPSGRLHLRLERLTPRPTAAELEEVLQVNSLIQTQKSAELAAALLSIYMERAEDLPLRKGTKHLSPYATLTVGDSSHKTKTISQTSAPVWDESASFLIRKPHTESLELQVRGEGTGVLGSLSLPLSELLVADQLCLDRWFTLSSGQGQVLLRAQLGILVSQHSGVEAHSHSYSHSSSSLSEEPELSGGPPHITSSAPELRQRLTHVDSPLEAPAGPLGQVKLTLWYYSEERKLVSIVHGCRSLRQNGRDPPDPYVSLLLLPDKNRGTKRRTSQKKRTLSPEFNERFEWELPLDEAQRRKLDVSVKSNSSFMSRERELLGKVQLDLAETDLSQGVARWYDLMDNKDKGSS

[8] = target: T5, Extended synaptotagmin-1 (Homo sapiens); assay: Binding affinity to E-Syt1 in human DU145 cells at 600 nM by affinity chromatography analysis; settings: DU-145
[9] = target: T2, Peroxisomal multifunctional enzyme type 2 (Mus musculus); assay: Binding affinity to 17beta-HSD4 in mouse LPS-treated RAW264.7 cells at 200 nM by Western blot analysis; how it was run: as §1
[10] = target: T4, Extended synaptotagmin-1 (Mus musculus); assay: Binding affinity to E-Syt1 in mouse LPS-treated RAW264.7 cells at 600 nM by Western blot analysis; how it was run: as §1
[11] = target: T3, Peroxisomal multifunctional enzyme type 2 (Homo sapiens); assay: Binding affinity to 17beta-HSD4 in human PC3 cells at 200 nM by affinity chromatography analysis; settings: PC-3
[12] = target: T2, Peroxisomal multifunctional enzyme type 2 (Mus musculus); assay: Binding affinity to 17beta-HSD4 in mouse RAW264.7 cells at 200 nM after 2 hrs by MALDI mass spectrometry analysis; how it was run: as §1
[13] = target: T1, 3-oxo-5-alpha-steroid 4-dehydrogenase 1 (Homo sapiens); assay: Binding affinity to S5A1 in human PC3 cells at 200 to 600 nM by affinity chromatography analysis; settings: PC-3
[14] = target: T4, Extended synaptotagmin-1 (Mus musculus); assay: Binding affinity to E-Syt1 in mouse LPS-treated RAW264.7 cells at 600 nM after 2 hrs by MALDI mass spectrometry analysis

Structure (SMILES) | Activity [1] | Activity [2] | Activity [3] | Activity [4] | Activity [5] | Activity [6] | Activity [7] | Activity [8] | Activity [9] | Activity [10] | Activity [11] | Activity [12] | Activity [13] | Activity [14]
CC[C@H](CC[C@@H](C)[C@H]1CC[C@H]2[C@@H]3CC=C4C[C@@H](OCc5cn(CCOCCOCCOCCNC(=O)CCCC[C@@H]6SC[C@@H]7NC(=O)N[C@@H]76)nn5)CC[C@]4(C)[C@H]3CC[C@]12C)C(C)C | inactive | Active | Active | Active | Active | Active | Active | Active | Active | Active | Active | Active | inactive | Active
CC(C)CCC[C@@H](C)[C@H]1CC[C@H]2[C@@H]3CC=C4C[C@@H](OCc5cn(CCOCCOCCOCCNC(=O)CCCC[C@@H]6SC[C@@H]7NC(=O)N[C@@H]76)nn5)CC[C@]4(C)[C@H]3CC[C@]12C | inactive |  | Active | Active |  |  |  |  | Active |  | Active |  | inactive | 
